# Source: ChEMBL document CHEMBL4400512, “Searching for new agents active against Candida albicans biofilm: A series of indole derivatives, design, synthesis and biological evaluation” (Eur J Med Chem, 2019)
# How the values were obtained:
# Candida albicans [1] = test: Antifungal activity against planktonic form of Candida albicans ATCC 10231 by broth microdilution method; assay type: organism-based; conditions: in vitro
# Summary of the method: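 CLSI M27-A3 broth microdilution. Cells grown on Sabouraud dextrose agar at 35°C for 24 h; final inoculum 1×10^3–5×10^3 cells/mL. Compounds from DMSO stocks, final DMSO below 1%, final range 256–0.25 µg/mL. Controls were DMSO 1% and fluconazole reference. MIC50 is the lowest concentration giving ≥50% growth inhibition. Three independent experiments in duplicate; median reported.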
# Candida albicans [2] = test: Antibiofilm activity against Candida albicans ATCC 10231 assessed as inhibition of biofilm formation by XTT reduction assay; assay type: functional
# Summary of the method: (§1)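 Biofilm assay after Pierce et al., with compound applied either during biofilm formation or to 24 h pre-formed (mature) biofilm. Read-out is metabolic activity of cells in the biofilm by XTT reduction. BMIC50 is the lowest concentration giving a 50% drop relative to untreated growth control. Tested in triplicate, at least two experiments on separate dates; median reported.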
# Candida albicans [3] = test: Antibiofilm activity against Candida albicans ATCC 10231 assessed as inhibition of mature biofilm formation by XTT reduction assay; assay type: functional; summary of the method: as §1
# [4] = Toxicity in Galleria mellonella larvae assessed as larval survival at 5 ug/ml after 72 hrs relative to control
# Summary of the method: (§2)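 Ten healthy larvae per group, stored at 15°C in the dark. Each got a 20 µL injection into the haemocoel via the last left proleg, with compound freshly made in sterile water containing <1% v/v DMSO. Larvae were incubated at 30°C and survival scored every 24 h; death was no movement on stimulation plus cuticle discolouration. Controls were untreated, pierced-only and vehicle. Mean % survival of two independent experiments.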
# Candida albicans [5] = test: Antibiofilm activity against Candida albicans PMC 1082 assessed as inhibition of mature biofilm formation by XTT reduction assay; assay type: functional
# Summary of the method: (§3)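 Biofilm method of Pierce et al. Biofilms were treated either during formation or once mature (24 h preformed). Metabolic activity of the cells within the biofilm was read by XTT reduction. BMIC50 is the lowest concentration giving a 50% drop in metabolic activity versus the untreated growth control. At least two experiments on separate dates, triplicate, reported as median.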
# [6] = Toxicity in Galleria mellonella larvae assessed as larval survival at 5 ug/ml after 48 hrs relative to control; summary of the method: as §2
# [7] = Toxicity in Galleria mellonella larvae assessed as larval survival at 50 ug/ml after 24 hrs relative to control; summary of the method: as §2
# [8] = Toxicity in Galleria mellonella larvae assessed as larval survival at 5 ug/ml after 24 hrs relative to control; summary of the method: as §2
# Candida albicans [9] = test: Antibiofilm activity against Candida albicans PMC 1042 assessed as inhibition of biofilm formation by XTT reduction assay; assay type: functional; summary of the method: as §3
# [10] = Toxicity in Galleria mellonella larvae assessed as larval survival at 500 ug/ml after 24 hrs relative to control; summary of the method: as §2
# Candida albicans [11] = test: Antifungal activity against planktonic form of Candida albicans PMC 1042 by broth microdilution method; assay type: organism-based; conditions: in vitro
# Summary of the method: (§4)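 Broth microdilution per CLSI M27-A3 and M27-S4. Strains were grown on Sabouraud dextrose agar at 35°C for 24 h. Final inoculum 1×10^3–5×10^3 cells/mL. Compounds were dissolved in DMSO (final <1%); 1% DMSO served as control. Final range 256–0.25 µg/mL. MIC50 is the lowest concentration giving ≥50% growth inhibition. Three independent experiments in duplicate, median; fluconazole as reference.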
# Candida albicans [12] = test: Antifungal activity against planktonic form of Candida albicans ATCC 10261 by broth microdilution method; assay type: organism-based; conditions: in vitro; summary of the method: as §4
# [13] = Toxicity in Galleria mellonella larvae assessed as larval survival at 50 ug/ml after 72 hrs relative to control; summary of the method: as §2
# [14] = Toxicity in Galleria mellonella larvae assessed as larval survival at 50 ug/ml after 48 hrs relative to control; summary of the method: as §2
# [15] = Toxicity in Galleria mellonella larvae assessed as larval survival at 100 ug/ml after 24 hrs relative to control; summary of the method: as §2
# Candida albicans [16] = test: Antifungal activity against planktonic form of Candida albicans PMC 1082 by broth microdilution method; assay type: organism-based; conditions: in vitro; summary of the method: as §4
# Candida albicans [17] = test: Antibiofilm activity against Candida albicans PMC 1042 assessed as inhibition of mature biofilm formation by XTT reduction assay; assay type: functional; summary of the method: as §3
# [18] = Toxicity in Galleria mellonella larvae assessed as larval survival at 500 ug/ml after 72 hrs relative to control; summary of the method: as §2
# Candida albicans [19] = test: Antibiofilm activity against Candida albicans ATCC 10261 assessed as inhibition of mature biofilm formation by XTT reduction assay; assay type: functional; summary of the method: as §3
# [20] = Toxicity in Galleria mellonella larvae assessed as larval survival at 10 ug/ml after 72 hrs relative to control; summary of the method: as §2
# [21] = Toxicity in Galleria mellonella larvae assessed as larval survival at 10 ug/ml after 24 hrs relative to control; summary of the method: as §2
# [22] = Toxicity in Galleria mellonella larvae assessed as larval survival at 500 ug/ml after 48 hrs relative to control; summary of the method: as §2
# [23] = Toxicity in Galleria mellonella larvae assessed as larval survival at 100 ug/ml after 48 hrs relative to control; summary of the method: as §2
# Candida albicans [24] = test: Antibiofilm activity against Candida albicans PMC 1082 assessed as inhibition of biofilm formation by XTT reduction assay; assay type: functional; summary of the method: as §3
# [25] = Toxicity in Galleria mellonella larvae assessed as larval survival at 100 ug/ml after 72 hrs relative to control; summary of the method: as §2
# Candida albicans [26] = test: Antibiofilm activity against Candida albicans ATCC 10261 assessed as inhibition of biofilm formation by XTT reduction assay; assay type: functional; summary of the method: as §3
# [27] = Toxicity in Galleria mellonella larvae assessed as larval survival at 10 ug/ml after 48 hrs relative to control; summary of the method: as §2
smiles,measurement,setting,value
O=C(NCCc1c[nH]c2ccccc12)c1cccnc1 [NICOTREDOLE],MIC50,Candida albicans [1],> 128 µg/mL
same,MBIC50,Candida albicans [2],>128 µg/mL
same,MBIC50,Candida albicans [3],64 µg/mL
Clc1ccc(CNCCc2c[nH]c3ccccc23)cc1,MIC50,Candida albicans [1],32 µg/mL
same,MBIC50,Candida albicans [2],16 µg/mL
same,MBIC50,Candida albicans [3],32 µg/mL
O=[N+]([O-])c1ccc(CNCCc2c[nH]c3ccccc23)o1,MIC50,Candida albicans [1],> 128 µg/mL
same,MBIC50,Candida albicans [2],16 µg/mL
same,MBIC50,Candida albicans [3],16 µg/mL
c1ccc(CNCCc2c[nH]c3ccccc23)cc1,MIC50,Candida albicans [1],> 128 µg/mL
same,MBIC50,Candida albicans [2],32 µg/mL
same,MBIC50,Candida albicans [3],32 µg/mL
COc1ccc(CNCCc2c[nH]c3ccccc23)cc1[N+](=O)[O-],MIC50,Candida albicans [1],> 128 µg/mL
same,MBIC50,Candida albicans [2],128 µg/mL
same,MBIC50,Candida albicans [3],32 µg/mL
c1ccc2c(CCNCc3ccc(CNCCc4c[nH]c5ccccc45)cc3)c[nH]c2c1,survival at 72 h,[4],100%
same,MBIC50,Candida albicans [5],4 µg/mL
same,survival at 48 h,[6],100%
same,survival at 24 h,[7],100%
same,survival at 24 h,[8],100%
same,MBIC50,Candida albicans [9],8 µg/mL
same,MIC50,Candida albicans [1],> 128 µg/mL
same,survival at 24 h,[10],100%
same,MIC50,Candida albicans [11],> 256 µg/mL
same,MIC50,Candida albicans [12],256 µg/mL
same,survival at 72 h,[13],90%
same,MBIC50,Candida albicans [2],16 µg/mL
same,survival at 48 h,[14],90%
same,survival at 24 h,[15],100%
same,MIC50,Candida albicans [16],> 256 µg/mL
same,MBIC50,Candida albicans [17],2 µg/mL
same,MBIC50,Candida albicans [3],8 µg/mL
same,survival at 72 h,[18],100%
same,MBIC50,Candida albicans [19],4 µg/mL
same,survival at 72 h,[20],100%
same,survival at 24 h,[21],100%
same,survival at 48 h,[22],100%
same,survival at 48 h,[23],100%
same,MBIC50,Candida albicans [24],8 µg/mL
same,survival at 72 h,[25],100%
same,MBIC50,Candida albicans [26],4 µg/mL
same,survival at 48 h,[27],100%
NCCc1c[nH]c2ccccc12 [TRYPTAMINE],MIC50,Candida albicans [1],> 128 µg/mL
same,MBIC50,Candida albicans [2],128 µg/mL
same,MBIC50,Candida albicans [3],>128 µg/mL
O=C(NCCc1c[nH]c2ccccc12)c1ccc([N+](=O)[O-])o1,MIC50,Candida albicans [1],> 128 µg/mL
same,MBIC50,Candida albicans [2],128 µg/mL
same,MBIC50,Candida albicans [3],16 µg/mL
O=[N+]([O-])c1cccc(Cl)c1CNCCc1c[nH]c2ccccc12,MIC50,Candida albicans [1],> 128 µg/mL
same,MBIC50,Candida albicans [2],16 µg/mL
same,MBIC50,Candida albicans [3],8 µg/mL
C(=C\c1ccccc1)/CNCCc1c[nH]c2ccccc12,MIC50,Candida albicans [1],64 µg/mL
same,MBIC50,Candida albicans [2],8 µg/mL
same,MBIC50,Candida albicans [3],64 µg/mL
O=[N+]([O-])c1ccc(/C=C/CNCCc2c[nH]c3ccccc23)cc1,MIC50,Candida albicans [1],> 128 µg/mL
same,MBIC50,Candida albicans [2],8 µg/mL
same,MBIC50,Candida albicans [3],>128 µg/mL
Brc1cccc(CNCCc2c[nH]c3ccccc23)c1,MIC50,Candida albicans [1],64 µg/mL
same,MBIC50,Candida albicans [2],4 µg/mL
same,MBIC50,Candida albicans [3],32 µg/mL
Brc1ccc(CNCCc2c[nH]c3ccccc23)cc1,survival at 72 h,[4],100%
same,MBIC50,Candida albicans [5],4 µg/mL
same,survival at 48 h,[6],100%
same,survival at 24 h,[7],100%
same,survival at 24 h,[8],100%
same,MBIC50,Candida albicans [9],8 µg/mL
same,MIC50,Candida albicans [1],64 µg/mL
same,survival at 24 h,[10],100%
same,MIC50,Candida albicans [11],16 µg/mL
same,MIC50,Candida albicans [12],32 µg/mL
same,survival at 72 h,[13],100%
same,MBIC50,Candida albicans [2],8 µg/mL
same,survival at 48 h,[14],100%
same,survival at 24 h,[15],100%
same,MIC50,Candida albicans [16],32 µg/mL
same,MBIC50,Candida albicans [17],2 µg/mL
same,MBIC50,Candida albicans [3],8 µg/mL
same,survival at 72 h,[18],100%
same,MBIC50,Candida albicans [19],8 µg/mL
same,survival at 72 h,[20],100%
same,survival at 24 h,[21],100%
same,survival at 48 h,[22],100%
same,survival at 48 h,[23],100%
same,MBIC50,Candida albicans [24],8 µg/mL
same,survival at 72 h,[25],100%
same,MBIC50,Candida albicans [26],8 µg/mL
same,survival at 48 h,[27],100%
O=[N+]([O-])c1ccc(CNCCc2c[nH]c3ccccc23)cc1,MIC50,Candida albicans [1],> 128 µg/mL
same,MBIC50,Candida albicans [2],32 µg/mL
same,MBIC50,Candida albicans [3],32 µg/mL
O=C(NCCc1c[nH]c2ccccc12)c1ccccc1,MIC50,Candida albicans [1],> 128 µg/mL
same,MBIC50,Candida albicans [2],32 µg/mL
same,MBIC50,Candida albicans [3],32 µg/mL
OC(Cn1cncn1)(Cn1cncn1)c1ccc(F)cc1F [FLUCONAZOLE],MBIC50,Candida albicans [5],>64 µg/mL
same,MBIC50,Candida albicans [9],>64 µg/mL
same,MIC50,Candida albicans [1],0.5 µg/mL
same,MIC50,Candida albicans [11],8 µg/mL
same,MIC50,Candida albicans [12],2 µg/mL
same,MBIC50,Candida albicans [2],128 µg/mL
same,MIC50,Candida albicans [16],0.125 µg/mL
same,MBIC50,Candida albicans [17],>64 µg/mL
same,MBIC50,Candida albicans [3],>128 µg/mL
same,MBIC50,Candida albicans [19],>64 µg/mL
same,MBIC50,Candida albicans [24],>64 µg/mL
same,MBIC50,Candida albicans [26],>64 µg/mL
O=C(NCCc1c[nH]c2ccccc12)c1ccccn1,MIC50,Candida albicans [1],> 128 µg/mL
same,MBIC50,Candida albicans [2],32 µg/mL
same,MBIC50,Candida albicans [3],32 µg/mL
O=[N+]([O-])c1ccccc1CNCCc1c[nH]c2ccccc12,survival at 72 h,[4],100%
same,survival at 48 h,[6],100%
same,survival at 24 h,[7],90%
same,survival at 24 h,[8],100%
same,MIC50,Candida albicans [1],> 128 µg/mL
same,survival at 24 h,[10],100%
same,survival at 72 h,[13],90%
same,MBIC50,Candida albicans [2],64 µg/mL
same,survival at 48 h,[14],90%
same,survival at 24 h,[15],90%
same,MBIC50,Candida albicans [3],8 µg/mL
same,survival at 72 h,[18],100%
same,survival at 72 h,[20],100%
same,survival at 24 h,[21],100%
same,survival at 48 h,[22],100%
same,survival at 48 h,[23],90%
same,survival at 72 h,[25],90%
same,survival at 48 h,[27],100%
CN(C)c1ccc(CNCCc2c[nH]c3ccccc23)cc1,MIC50,Candida albicans [1],> 128 µg/mL
same,MBIC50,Candida albicans [2],32 µg/mL
same,MBIC50,Candida albicans [3],16 µg/mL
Brc1ccccc1CNCCc1c[nH]c2ccccc12,MIC50,Candida albicans [1],128 µg/mL
same,MBIC50,Candida albicans [2],16 µg/mL
same,MBIC50,Candida albicans [3],16 µg/mL
